Source: PubChem
HCT116 bCat-KO = beta-catenin-lacking colon tumor cell growth suppression; viability, % at 10 µM; 140,000 tested, 1.5% active; HCT116 beta-catenin knockout viability, CellTiter-Glo, 60 h; active compounds read low;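 active means viability at or under a set limit, the compound median less 4 SD, cut at about 6% in these data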;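 further: 0% = Hyamine 1622 control at 20 µM and 100% = untreated cell control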
Fibroblast inh = blocks proliferation of human lung fibroblasts; LL 47 human lung fibroblast viability, ATP luminescence; active compounds read low; viability, % at 10 µM; 85,000 tested, 1.1% active; AID 719;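 active means viability at or below 50% in the single dose screen; inactive means viability above 50%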;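 further: compound exposure lasted 72 h before the ATP readout; 100% = median luminescence of untreated cell-only wells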
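Test system: LL 47 human lung fibroblasts / Quantity: 1,150 cells in each well / Medium: IMEM growth medium with 15% fetal bovine serum / Incubation: 72 h compound exposure at 37 °C after overnight plating / Detection: CellTiter-Glo luminescence measuring cellular ATP / Read-out: % viability versus median cells-only luminescence / Benchmarks: cell-only wells, no compound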
HCT116 PTEN-null = suppresses growth of cells with PTEN deletion; HCT116 PTEN-null viability, CellTiter-Glo, 60 h; active compounds read low; viability, % at 10 µM; 140,000 tested, 1.2% active; AID 827;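 active means viability at or below a set limit, 4 SD under the median of all tested compounds, cut at about 3.7% in these data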;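 further: PTEN knockout HCT116 line with beta catenin targeted HCT116 as companion control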
HUVEC inhibit = human endothelial cell proliferation inhibition | HUVEC proliferation, CellTiter-Glo luminescence, 72 h; active compounds read low | viability, % at 10 µM (by protocol) | 86,000 tested, 1.1% active | AID 648;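 active means viability at or below 30%; inactive means viability above 30%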;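 further: 100% = median luminescence of DMSO-only cell control wells on each plate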
H69AR growth 86K = blocks growth of human H69AR lung tumor cells; H69AR lung tumor viability, ATP luminescence, 72 h; active compounds read low; AID 598; 85,000 tested, 6% active; viability, % at 10 µM;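 active means viability at or below 40%; inactive means viability above 40%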;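 further: multidrug resistant small cell line overexpressing MRP-1 efflux transporter; 100% = mean luminescence of untreated control wells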
Starred values were filed as active, the others as inactive; nt = not tested or not shown. The entries come from a sample that favours hits as a whole.

SMILES	HCT116 bCat-KO	Fibroblast inh	HCT116 PTEN-null	HUVEC inhibit	H69AR growth 86K
C[C@](N)(Cc1ccc(O)c(O)c1)C(=O)O	6.1*	100.0	18.4	102.5	93.7
CCOC(=O)N1CCC(N2C(=O)c3ccc(C(=O)NC4CCCCCC4)cc3C2=O)CC1	nt	103.4	nt	110.3	51.1
O=C(CN(c1cccc(Cl)c1)S(=O)(=O)c1ccc(Cl)cc1)N1CCc2ccccc2C1	66.5	nt	64.5	nt	nt
CCn1cc(C(=O)OCC(=O)Nc2ccc(S(=O)(=O)N3CCCC3)cc2)c(=O)c2ccc(C)nc21	97.6	87.9	101.3	90.6	25.8*
Cc1ccc2cc(CN(Cc3ccco3)C(=O)c3cccs3)c(=O)[nH]c2c1	11.8	54.0	13.1	61.2	21.0*
CC(C)Cn1c(=O)c(C(=O)Nc2ccccc2S(N)(=O)=O)c(O)c2ccccc21	96.5	nt	81.0	nt	nt
CCOC(=O)c1c(NC(=O)C2COc3ccccc3O2)sc2c1CC(C)(C)NC2(C)C (centres undefined)	2.3*	nt	0.7*	nt	nt
Cc1cccc(N2CCN(C(=O)COc3ccc4c(c3)CCC4)CC2)c1C	67.6	nt	63.1	nt	nt
Cc1ccc(-n2c(Cc3cccs3)nnc2SCC(=O)Nc2ccc(F)c(F)c2)cc1	78.0	4.0*	79.7	86.2	77.0
CC1(C)Cc2c(c(N3CCOCC3)nc3sc4c(NCc5ccco5)nnnc4c23)CS1	48.0	84.4	47.8	87.2	37.0*
CC1=CC(C)(C)Nc2ccc(OC(=O)C(C)N3C(=O)c4ccccc4C3=O)cc21 (centres undefined)	2.0*	nt	1.3*	nt	nt
COc1ccc(C(=O)Nc2ccc(-c3ccc(C)o3)cc2)cc1S(=O)(=O)N1CCOCC1	5.7*	73.3	11.2	53.3	21.8*
O=C(Nc1nnc(-c2cccs2)o1)c1cccc(C(F)(F)F)c1	12.9	68.7	7.7	39.3	23.4*
N#CCSc1nc2cc(C(=O)N3CCCC3)ccc2c(=O)n1Cc1ccccc1	93.3	nt	78.0	nt	nt
CCOc1cc2[nH]c(=S)n(CCCOC)c(=O)c2cc1OCC	95.7	96.4	95.0	88.6	71.4
O=C(Cn1ncc(Cl)c(Cl)c1=O)NCC1CCCCC1	1.8*	nt	1.5*	nt	nt
COc1cccc([C@@H]2Oc3ccc(OC)cc3C(=O)[C@H]2OC(=O)N[C@H](C)C2CCCCC2)c1	51.2	nt	50.1	nt	nt
Cc1ccc2cc(C#N)c(SCC(=O)N3CCCc4ccccc43)nc2c1C	80.7	nt	76.5	nt	nt
CCc1ccc(-c2nc(CN3CCC(C(=O)NCc4ccccc4OC)CC3)c(C)o2)cc1	20.8	66.5	34.1	31.9	18.5*
CCCCCn1c(=O)[nH]c2cc(C(=O)N3CCN(CC)CC3)ccc2c1=O	90.1	92.3	95.2	99.2	80.4
CCc1ccc(NC(=O)c2c(Cl)nc(C)c(Cl)c2C)cc1	86.1	nt	76.0	nt	nt
Cc1cc(C(=O)N2CCc3ccccc32)n(-c2ccccc2)n1	37.9	89.0	31.4	70.8	21.9*
COc1cc(CNC2CCCC2)cc(Cl)c1OCc1ccc(F)cc1	48.0	nt	63.9	nt	nt
CN(C)CCCOc1ccc(C(C)(C)c2ccccc2)cc1	34.4	78.7	30.9	33.8	27.7*
Cc1ccc(OCCn2cnc3ccccc3c2=O)c([N+](=O)[O-])c1	75.3	nt	86.9	nt	nt
SMILES	HCT116 bCat-KO	Fibroblast inh	HCT116 PTEN-null	HUVEC inhibit	H69AR growth 86K
CCOC(=O)c1[nH]c(C)c(C(=O)c2ccc(C)cc2)c1C	14.0	46.2*	nt	41.4	28.8*
CCn1c(SCc2ccc([N+](=O)[O-])cc2)nnc1C(C)NC(=O)c1ccc(C)cc1 (centres undefined)	82.0	nt	89.2	nt	nt
CC(C)(C)c1cc(NC(=O)CCSc2nnc3ccccn23)cc(C(C)(C)C)c1	38.2	46.2*	49.5	46.2	53.3
CCCOc1ccccc1NC(=O)/C=C/C(N)=O	101.0	59.5	105.5	86.1	2.1*
O=[N+]([O-])c1ccc(NC(=S)NCCc2ccc(Cl)cc2)cc1	3.5*	nt	2.9*	nt	nt
Cc1c(-c2cccc(NC(=O)c3cccs3)c2)nc2ncccn12	91.7	nt	86.7	nt	nt
Cc1cc(Nc2nc3ccccc3nc2Cl)n(-c2ccc([N+](=O)[O-])cc2)n1	20.1	67.6	37.8	67.0	21.4*
O=c1c2ccccc2nc2c3ccccc3c(NCc3ccco3)nn12	68.0	93.8	66.2	81.6	73.8
Cc1nc2ccccc2c(=O)n1/N=C/c1cn(-c2ccccc2)nc1-c1cccs1	74.6	99.7	74.5	69.3	35.2*
CCOC(=O)C(C)Sc1nc(-c2cccs2)ccc1C#N (centres undefined)	17.7	77.0	20.4	52.7	4.0*
O=C(Nc1ccc(N2CCOCC2)c(Cl)c1)c1cc(F)c(F)cc1Cl	65.1	104.9	58.0	97.3	71.6
Cc1cccc(C(=O)N2CCN(c3ncnc4c3cnn4-c3ccccc3)CC2)c1	71.5	97.8	68.0	91.9	74.0
CC(C)(C)c1ccc(O)c(/C=N\O)c1	81.8	87.3	81.2	95.3	25.1*
CCOC(=O)c1c(C)c(C(=O)Nc2ccccc2)c(C)n1CC	85.6	91.5	93.7	75.5	63.6
CN1CCN(Cc2cc(COCc3ccccc3)c3cccnc3c2O)CC1	1.1*	2.8*	0.8*	70.8	1.8*
CC(NC(=O)N(Cc1ccccc1)Cc1ccc2c(c1)OCO2)(C(F)(F)F)C(F)(F)F	95.3	94.9	87.8	102.5	73.6
CCCCCCC(=O)N(O)C1CC(=O)N(c2ccc(Br)cc2)C1=O (centres undefined)	78.1	81.1	79.9	81.6	32.8*
CC(C)C(=O)Nc1nnc(CCN2CCOCC2)s1	93.5	94.5	89.0	93.4	100.2
Brc1ccc(OCc2nc(-c3ccccn3)n[nH]2)cc1	37.9	74.5	44.9	41.4	52.9
Cc1cc(C(=O)NCC2CCCO2)n(-c2ccccc2)n1 (centres undefined)	96.0	99.5	96.8	96.6	94.1
c1ccc(-c2noc(-c3ccc4ccccc4c3)n2)nc1	64.7	83.2	60.5	87.2	81.2
CCCn1c(=NC(=O)c2ccc3c(c2)OCO3)c(C#N)cc2c(=O)n3cccc(C)c3nc21	nt	82.5	nt	79.0	37.7*
COc1ccc(CN(C(=O)CO/N=C/c2ccccc2)c2ccccc2C(=O)O)cc1	91.8	nt	103.2	nt	nt
Cc1sc2nc(CSc3nc4ccccc4c(=O)n3CCCN3CCOCC3)[nH]c(=O)c2c1C	41.7	86.4	31.9	60.3	9.8*
O=c1c2ccccc2nc(CSc2ncnc3nc[nH]c23)n1-c1cccc(C(F)(F)F)c1	93.7	108.0	85.6	99.2	79.4
SMILES	HCT116 bCat-KO	Fibroblast inh	HCT116 PTEN-null	HUVEC inhibit	H69AR growth 86K
CC1=CC(C)(C)N(S(=O)(=O)c2ccc(C)cc2)c2cc(C)ccc21	10.9	52.1	13.8	44.0	34.5*
Oc1ccccc1-c1nc(NCCN2CCOCC2)c2ccccc2n1	52.4	80.1	45.3	38.4	12.0*
Cc1ccccc1C(=O)N1CCC(C(N)=O)CC1	96.5	104.7	100.1	105.7	91.1
S=C(Nc1ccc(Cl)c(Cl)c1)NC1CCN(Cc2ccccc2)CC1	3.8*	nt	7.9	nt	nt
O=C(Cn1nnc(-c2ccccc2NC(=O)c2ccco2)n1)NC1CCCCC1	92.7	88.3	76.8	95.2	81.9
O=[N+]([O-])c1ccc(Oc2ccc(F)cc2)c2ccncc12	65.0	72.5	67.8	53.8	24.2*
COC(=O)CSC1=C(C#N)C(=O)NC(c2ccccc2)S1 (centres undefined)	90.6	7.4*	95.0	28.1*	1.3*
